Measured values reported in publication PMC8809394 (Chemical Science, 2022).
Numbering of substitutions follows the chain as printed. pKd: −log10 of the molar value. “And” between values parts separate entries of the source, which are not always exact repeats. Equal values may be shown once.

Key:
[1] = molecular target: T1, POPWT (prolyl oligopeptidase) (Pyrococcus furiosus, UniProt Q51714); assay: Luminescence lifetime titration, cofactor binding to POPWT; details: for pKd: POPWT 0-300 μM, cofactor 5 μM, MQ H2O (+/- 0.5% ACN); for Δ lifetime (free vs. bound cofactor): non-covalent binding to POPWT
T1 sequence (Q51714 1-616): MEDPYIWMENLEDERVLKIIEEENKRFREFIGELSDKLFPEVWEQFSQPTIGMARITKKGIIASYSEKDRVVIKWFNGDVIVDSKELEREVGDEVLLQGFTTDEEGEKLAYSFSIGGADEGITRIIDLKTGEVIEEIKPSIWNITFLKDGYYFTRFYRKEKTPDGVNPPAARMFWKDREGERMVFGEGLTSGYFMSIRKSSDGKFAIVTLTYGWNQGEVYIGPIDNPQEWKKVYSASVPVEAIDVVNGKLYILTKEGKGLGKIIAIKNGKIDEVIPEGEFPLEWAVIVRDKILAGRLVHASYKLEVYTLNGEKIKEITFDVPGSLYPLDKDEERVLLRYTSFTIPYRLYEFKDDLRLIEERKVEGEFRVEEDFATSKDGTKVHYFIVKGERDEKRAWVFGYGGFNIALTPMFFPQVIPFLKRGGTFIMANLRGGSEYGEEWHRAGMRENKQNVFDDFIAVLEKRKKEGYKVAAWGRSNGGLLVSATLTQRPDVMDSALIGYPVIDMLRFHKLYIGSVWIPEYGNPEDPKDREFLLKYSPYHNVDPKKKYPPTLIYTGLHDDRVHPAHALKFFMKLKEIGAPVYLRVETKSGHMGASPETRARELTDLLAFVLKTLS
Outline: (§1)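 Non-covalent binding is measured by luminescence lifetime titration of the Ru(Bpy)3 2+-type cofactor against Pyrococcus furiosus prolyl oligopeptidase scaffold variants. Kd comes from the titration. Δ lifetime is the lifetime difference between free and bound cofactor. Each plotted point is a single measurement. Error bars are standard deviations from single-exponential tail fitting of the decay data.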

[2] = molecular target: T2, POPNeg (prolyl oligopeptidase variant) (Pyrococcus furiosus, UniProt Q51714, G99D/K255A/R198A/R338A/R55A/W142D/Y326D); assay: Luminescence lifetime titration, cofactor binding to POPNeg; details: non-covalent binding to POPNeg
T2 sequence (Q51714 1-616 R55A/G99D/W142D/R198A/K255A/Y326D/R338A): T1 sequence (Q51714 1-616) with R55A, G99D, W142D, R198A, K255A, Y326D, R338A
Outline: as §1

[3] = Luminescence lifetime; assay type: physicochemical; details: MQ H2O; λexc 450 nm, λem 620 nm; covalent ArMs 50 μM
[4] = deoxygenated acetonitrile ref 5,8; cited from earlier work
[5] = molecular target: BSA (Bos taurus, UniProt P02769); assay: Luminescence lifetime titration with BSA; assay type: binding; details: 3a 5 μM, BSA in MQ H2O
Chain of BSA (P02769 25-607): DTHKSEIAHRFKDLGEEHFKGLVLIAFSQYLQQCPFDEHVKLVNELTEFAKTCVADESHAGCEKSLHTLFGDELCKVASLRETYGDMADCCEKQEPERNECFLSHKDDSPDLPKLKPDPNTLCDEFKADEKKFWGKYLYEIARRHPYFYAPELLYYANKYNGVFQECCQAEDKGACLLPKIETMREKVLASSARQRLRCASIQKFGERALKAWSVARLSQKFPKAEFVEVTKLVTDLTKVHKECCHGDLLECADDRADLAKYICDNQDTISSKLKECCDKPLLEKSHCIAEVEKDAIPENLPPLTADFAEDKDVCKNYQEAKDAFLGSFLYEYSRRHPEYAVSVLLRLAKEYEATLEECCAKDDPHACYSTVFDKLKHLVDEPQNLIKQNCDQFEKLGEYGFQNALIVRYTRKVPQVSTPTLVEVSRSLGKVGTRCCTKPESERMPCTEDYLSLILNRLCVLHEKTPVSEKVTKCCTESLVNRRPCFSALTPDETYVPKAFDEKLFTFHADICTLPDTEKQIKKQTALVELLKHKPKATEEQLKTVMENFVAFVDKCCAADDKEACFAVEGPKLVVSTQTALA

[6] = molecular target: T3, POPNeut (prolyl oligopeptidase variant) (Pyrococcus furiosus, UniProt Q51714, G99A/K255A/R198A/R338A/R55A/W142A/Y326A); assay: Luminescence lifetime titration, cofactor binding to POPNeut
T3 sequence (Q51714 1-616 R55A/G99A/W142A/R198A/K255A/Y326A/R338A): T1 sequence (Q51714 1-616) with R55A, G99A, W142A, R198A, K255A, Y326A, R338A
Outline: as §1

Structure (SMILES)	pKd [1]	Δ lifetime (free vs. bound cofactor) [1]	Δ lifetime (free vs. bound cofactor) [2]	Lifetime (luminescence) [3]	luminescence lifetime [4]	binding to BSA [5]	binding to BSA ([5]; listed as Ru(Bpy)3^2+)	pKd ([6]; POPNeut 0-300 μM, cofactor 5 μM, MQ H2O)	Δ lifetime (free vs. bound cofactor) ([6]; non-covalent binding to POPNeut)
O=C([O-])c1ccnc(-c2cc(C(=O)[O-])ccn2)c1.[Ru+2].c1ccc(-c2ccccn2)nc1.c1ccc(-c2ccccn2)nc1 [3d]	4.52 and 4.53	35 ns	125 ns	–	–	–	–	–	–
[Cl-].[Cl-].[Ru+2].c1ccc(-c2ccccn2)nc1.c1ccc(-c2ccccn2)nc1.c1ccc(-c2ccccn2)nc1 [3a, Ru(Bpy)3^2+]	4.55	96 ns	183 ns	573 ns	930 ns	minimal non-specific binding affinity	negligible binding	5.77 and 5.78	166 ns
[Ru+2].c1ccc(-c2ccccn2)nc1.c1ccc(-c2ccccn2)nc1.c1ccc(-c2ccccn2)nc1 [3b]	4.52	110 ns	–	–	–	–	–	–	–
